According to ChEMBL document CHEMBL4725302, “Isosteres of ester derived glucose uptake inhibitors” (Bioorg Med Chem Lett, 2020):
pIC50: −log10 of the molar value.

How the values were obtained:
[1] = Stability in human serum assessed as reduction in A549 cell viability at 30 uM measured upto 12 hrs by resazurin assay; type: cell-free
Procedure, shortened: (§1)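 Compound at 30 µM preincubated at 37 °C in DMEM with 10% FBS and 1% Pen/Strep for 0, 1, 2, 4, 6, 9, 12, 24, 48 and 72 h. This medium then applied for 24 h to 5 x 10^3 A549 cells (grown overnight, washed twice with PBS). Resazurin added for 30 min, fluorescence Ex 560/Em 590, normalized to DMSO mock.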

[2] = Inhibition of glucose uptake in human NCI-H1299 cells at 30 uM incubated for 10 mins followed by […][3H]2-deoxyglucose and glucose addition and measured after 30 mins by scintillation counting method relative to control; type: functional; conditions: NCI-H1299, 10 min
Procedure, shortened: (§2)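 H1299 cells held 2 h in serum-free medium, then 30 min in KRP buffer. Treated ±30 µM compound for 10 min, then 37 MBq/L [3H]2-deoxyglucose plus 1 mmol/L glucose in KRP for 30 min uptake. Washed twice with ice-cold PBS, lysed in NaOH, radioactivity by scintillation counting. Replicates triplicate to hexad, repeated at least once; mean ± standard deviation.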

[3] = test system: NCI-H1299; assay: Antiproliferative activity against human NCI-H1299 cells assessed as reduction in cell viability at 30 uM incubated for 48 hrs by MTT assay relative to control; type: functional
Procedure, shortened: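 H1299 cells seeded at 5,000 per well, exposed in hexads to compound at 30 µM or DMSO (<0.5% v/v) for 48 h. MTT then added for 4 h and absorbance read at 570 nm. Conditions run in triplicate, quadruplicate or hexad, experiment repeated at least once; mean ± standard deviation.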

[4] = Stability in human serum assessed as compound remaining incubated for 1 hr; type: ADME, cell-free; conditions: read-out: Stabilty
[5] = test system: A549; assay: Antitumor activity in human A549 cells xenografted in NU/J mouse assessed as reduction in tumor volume at 10 mg/kg, ip administered for 10 weeks and measured for every 7 day relative to control; type: functional; set-up: scale not given: the % may be the effect or the level left
[6] = Stability in human serum assessed as reduction in A549 cell viability at 30 uM measured upto 72 hrs by resazurin assay; type: cell-free; procedure, shortened: as §1
[7] = Inhibition of glucose uptake in human NCI-H1299 cells incubated for 10 mins followed by […][3H]2-deoxyglucose and glucose addition and measured after 30 mins by scintillation counting method; type: functional, cell-based; procedure, shortened: as §2
[8] = test system: NCI-H1299; assay: Antiproliferative activity against human NCI-H1299 cells assessed as reduction in cell viability incubated for 48 hrs by MTT assay; type: functional, cell-based; conditions: NCI-H1299, 48 h

| Structure (SMILES) | inhibition at 30 µM [2] | inhibition at 30 µM [3] | also measured |
| --- | --- | --- | --- |
| O=C(Oc1cccc(F)c1OC(=O)c1cccc(O)c1)c1cccc(O)c1 | 92.8% | 56.9% | Stabilty [1]: Unstable; remaining at 1 h [4]: 25%; Activity [5]: 70% |
| Cc1ccc(C(=O)Nc2ccc(Cl)cc2NC(=O)c2ccc(C)c(O)c2)cc1O | 84.8% | 55% | – |
| O=C(Nc1ccc(Cl)cc1NC(=O)c1cc(O)ccc1Cl)c1cc(O)ccc1Cl | 89.9% | 45.3% | – |
| O=C(Nc1ccc(Cl)cc1NC(=O)c1ccc(Br)c(O)c1)c1ccc(Br)c(O)c1 | 97.3% | 54.6% | – |
| Cc1ccc(O)cc1CNc1ccc(Cl)cc1NCc1cc(O)ccc1C | 82.9% | 46.3% | – |
| Oc1cc(CNc2ccc(Cl)cc2NCc2ccc(Cl)c(O)c2)ccc1Cl | 52.4% | 70.9% | – |
| O=C(Nc1ccc(Cl)cc1NC(=O)c1ccc(Cl)c(O)c1)c1ccc(Cl)c(O)c1 | 85.2% | 19% | – |
| O=C(Nc1ccc(Cl)cc1NC(=O)c1ccc(F)c(O)c1)c1ccc(F)c(O)c1 | 47.8% | 25.7% | – |
| Oc1cccc(SCc2cccc(F)c2CSc2cccc(O)c2)c1 | 98.1% | -2% | – |
| Oc1cccc(CNc2ccc(F)cc2NCc2cccc(O)c2)c1 | 39.2% | 37.7% | – |
| O=C(Nc1ccc(Cl)cc1NC(=O)c1cc(O)cc(Cl)c1)c1cc(O)cc(Cl)c1 | 60.6% | 61.3% | – |
| Oc1cc(Cl)cc(CNc2ccc(Cl)cc2NCc2cc(O)cc(Cl)c2)c1 | 81.7% | 47.6% | – |
| O=C(Nc1ccc(Cl)cc1NC(=O)c1cccc(O)c1)c1cccc(O)c1 | 83.7% | 5.9% | – |
| Cc1ccc(O)cc1C(=O)Nc1ccc(Cl)cc1NC(=O)c1cc(O)ccc1C | 21% | 21% | – |
| Oc1cccc(OCc2cccc(F)c2COc2cccc(O)c2)c1 | 89.5% | -1.4% | – |
| Oc1cccc(COc2cccc(F)c2OCc2cccc(O)c2)c1 | 92.6% | 10.6% | – |
| [O-][S+](Cc1cccc(F)c1C[S+]([O-])c1cccc(O)c1)c1cccc(O)c1 (configuration not stated) | 17.2% | 0.2% | – |

| Structure (SMILES) | inhibition at 30 µM [2] | inhibition at 30 µM [3] | also measured |
| --- | --- | --- | --- |
| Cc1ccc(CNc2ccc(Cl)cc2NCc2ccc(C)c(O)c2)cc1O | 93.7% | 77.5% | Stabilty [6]: Stable; pIC50 [7]: 5.72; pIC50 [8]: 5.15 |
| O=S(=O)(Cc1cccc(F)c1CS(=O)(=O)c1cccc(O)c1)c1cccc(O)c1 | 61.4% | 11.8% | – |
| Oc1cccc(CNc2ccc(Cl)cc2NCc2cccc(O)c2)c1 | 52.2% | 56.6% | – |
| O=C(Nc1ccc(F)cc1NC(=O)c1cccc(O)c1)c1cccc(O)c1 | 89.7% | 5.7% | – |
| COc1ccc(C(=O)Nc2ccc(Cl)cc2NC(=O)c2ccc(OC)c(O)c2)cc1O | 39.5% | 26% | – |
| Oc1cccc(CNc2cccc(F)c2NCc2cccc(O)c2)c1 | 54.8% | 5% | – |
| Cc1cc(O)cc(C(=O)Nc2ccc(Cl)cc2NC(=O)c2cc(C)cc(O)c2)c1 | 61.4% | 84.7% | – |
| O=C(Nc1cccc(F)c1NC(=O)c1cccc(O)c1)c1cccc(O)c1 | 20% | 33.4% | – |
| Oc1cc(CNc2ccc(Cl)cc2NCc2ccc(Br)c(O)c2)ccc1Br | 69.1% | 74.1% | – |
| Cc1cc(O)cc(CNc2ccc(Cl)cc2NCc2cc(C)cc(O)c2)c1 | 75% | 60.4% | – |
| COc1ccc(CNc2ccc(Cl)cc2NCc2ccc(OC)c(O)c2)cc1O | 42.2% | 22% | – |
| Oc1cc(CNc2ccc(Cl)cc2NCc2ccc(F)c(O)c2)ccc1F | 24.1% | 22.1% | – |
| O=C(Oc1cccc(O)c1)c1cccc(F)c1C(=O)Oc1cccc(O)c1 | 78.2% | 15.3% | – |
| Oc1cccc(COc2ccc(Cl)cc2OCc2cccc(O)c2)c1 | 91.2% | 14.3% | – |
| Oc1ccc(Cl)c(CNc2ccc(Cl)cc2NCc2cc(O)ccc2Cl)c1 | 80.7% | 70.8% | – |
| Oc1cccc(CCc2cccc(F)c2CCc2cccc(O)c2)c1 | 60.7% | -22.7% | – |
